Data on 18 compounds can be found in ChEMBL document CHEMBL1138142, “Novel endoperoxides: synthesis and activity against Candida species” (Bioorg Med Chem Lett, 2006).

Common to all, as to assay type: functional, organism-based
The subject of one assay is Candida tropicalis. Description: Inhibitory activity against Candida tropicalis. Put shortly: (§1)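 Microbroth dilution in YEPD (1% yeast extract, 2% peptone, 2% glucose, […]), starting inoculum A595 0.2–0.3; compounds as twofold serial dilutions down from 1 mM, growth control on same plate. Shaken at 35 °C; A595 read at addition and 2 h later. Triplicates averaged, IC50 (50% growth inhibition) calculated. Strains: C. albicans JRW #5, C. krusei WM 03,204 (clinical isolates), C. tropicalis ATCC 750.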

Another assay relates to Pichia kudriavzevii. Description: Inhibitory activity against Candida krusei. The procedure, abridged:
as §1

The next assay relates to Candida albicans. Description: Inhibitory activity against Candida albicans. Put shortly:
as §1

A word on the IC50: it is the concentration that inhibits the measured activity by half. Take `C1CCC([C@H]2OOC[C@@H]3O[C@@H]32)C1`: the IC50 in the assay on Candida tropicalis (Candida tropicalis) was found to be 250 µM; in the assay on Pichia kudriavzevii (Pichia kudriavzevii), 500 µM; in the assay on Candida albicans (Candida albicans), 500 µM.

As for NYSTATIN, the IC50 in the assay on Candida tropicalis turned out to be 100 µM; with Pichia kudriavzevii, 100 µM; in the assay with Candida albicans it was 250 µM.

Regarding `C1CCC([C@H]2OOC[C@@H]3O[C@@H]32)CC1`, the IC50 is 125 µM with Candida tropicalis (Candida tropicalis), 500 µM in the assay with Pichia kudriavzevii (Pichia kudriavzevii) and 250 µM in the assay on Candida albicans (Candida albicans).

In the case of `C1CCC([C@H]2OO[C@@H](C3CCCC3)[C@@H]3O[C@@H]32)C1`, the values for the IC50 in the assay with Candida tropicalis (Candida tropicalis), in the assay with Pichia kudriavzevii (Pichia kudriavzevii) and in the assay with Candida albicans (Candida albicans) were 125 µM, 63 µM and 125 µM, respectively.

`C1=C[C@H](C2CCC2)OO[C@@H]1C1CCC1`: the results for the IC50 in the assay on Candida tropicalis (Candida tropicalis), in the assay with Pichia kudriavzevii (Pichia kudriavzevii) and in the assay on Candida albicans (Candida albicans) were 125 µM, 250 µM and 125 µM, respectively.

In the case of `C1CCC([C@H]2OO[C@@H](C3CCCCC3)[C@@H]3O[C@@H]32)CC1`, the half-maximal inhibitory concentration (IC50) with Candida tropicalis (Candida tropicalis) is 200 µM; in the assay on Pichia kudriavzevii (Pichia kudriavzevii), more than 1000 µM; in the assay with Candida albicans (Candida albicans) it was 100 µM.

Turning to `O=C(C1CCCCC1)[C@H]1O[C@H]1[C@@H](O)C1CCCCC1`, the 50% inhibitory concentration (IC50) with Candida tropicalis (Candida tropicalis) is 63 µM; in the assay on Pichia kudriavzevii (Pichia kudriavzevii), 500 µM; with Candida albicans (Candida albicans), 250 µM.

Take `C[C@@H]1[C@H](O)[C@@H](C)/C=C/C=C/C=C/C=C/C=C/C=C/C=C/[C@H](O[C@@H]2O[C@H](C)[C@@H](O)[C@H](N)[C@@H]2O)C[C@@H]2O[C@](O)(C[C@@H](O)C[C@@H](O)[C@H](O)CC[C@@H](O)C[C@@H](O)CC(=O)O[C@H]1C)C[C@H](O)[C@H]2C(=O)O` [AMPHOTERICIN B]: the IC50 in the assay on Candida tropicalis (Candida tropicalis) is 0.1 µM; in the assay with Pichia kudriavzevii (Pichia kudriavzevii), 0.2 µM; in the assay on Candida albicans (Candida albicans), less than 0.5 µM.

Regarding `CC(=O)N1CCN(c2ccc(OCC3COC(Cn4ccnc4)(c4ccc(Cl)cc4Cl)O3)cc2)CC1` (centres undefined) [KETOCONAZOLE], the IC50 with Candida tropicalis (Candida tropicalis) was found to be 12 µM; in the assay on Pichia kudriavzevii (Pichia kudriavzevii), 100 µM; with Candida albicans (Candida albicans), 250 µM.

As for `C1=C[C@@H](C2CCCCC2)OOC1`, the IC50 in the assay with Candida tropicalis (Candida tropicalis) turned out to be 40 µM; in the assay with Pichia kudriavzevii (Pichia kudriavzevii), 75 µM; in the assay on Candida albicans (Candida albicans), 9.5 µM.

Take `C1=C[C@H](C2CCCC2)OO[C@@H]1C1CCCC1`: the IC50 with Candida tropicalis (Candida tropicalis) is 125 µM; in the assay with Pichia kudriavzevii (Pichia kudriavzevii) it was more than 1000 µM; in the assay on Candida albicans (Candida albicans) it was 250 µM.

Turning to `C1=C[C@H](C2CCCCC2)OO[C@@H]1C1CCCCC1`, the IC50 is 200 µM in the assay on Candida tropicalis (Candida tropicalis), 400 µM in the assay on Pichia kudriavzevii (Pichia kudriavzevii) and more than 1000 µM in the assay with Candida albicans (Candida albicans).

For `C1=C[C@@H](C2CCCC2)OOC1`, the IC50 in the assay on Candida tropicalis (Candida tropicalis) was 250 µM; in the assay on Pichia kudriavzevii (Pichia kudriavzevii) it was more than 1000 µM; with Candida albicans (Candida albicans) it was 500 µM.

For `C1CCC([C@H]2OO[C@@H](C3CCCC3)[C@H]3O[C@H]32)C1`, the concentration for half-maximal inhibition (IC50) with Candida tropicalis (Candida tropicalis) was determined as 125 µM; in the assay on Pichia kudriavzevii (Pichia kudriavzevii), 125 µM; in the assay on Candida albicans (Candida albicans), 250 µM.

`C1CCC([C@H]2OOC[C@H]3O[C@@H]23)C1`: the IC50 in the assay with Candida tropicalis (Candida tropicalis) is 75 µM; in the assay on Pichia kudriavzevii (Pichia kudriavzevii), 300 µM; with Candida albicans (Candida albicans) it was 250 µM.

Consider `C1CC([C@H]2OO[C@@H](C3CCC3)[C@H]3O[C@H]32)C1`, for which the IC50 in the assay with Candida tropicalis (Candida tropicalis) is 250 µM; in the assay on Pichia kudriavzevii (Pichia kudriavzevii), 500 µM; with Candida albicans (Candida albicans) it was 250 µM.

Take `C1CCC([C@H]2OO[C@@H](C3CCCCC3)[C@H]3O[C@H]32)CC1`: the IC50 amounted to 25 µM in the assay with Candida tropicalis (Candida tropicalis), 400 µM with Pichia kudriavzevii (Pichia kudriavzevii) and 100 µM with Candida albicans (Candida albicans).

In the case of `C1CC([C@H]2OO[C@@H](C3CCC3)[C@@H]3O[C@@H]32)C1`, the concentration for half-maximal inhibition (IC50) in the assay with Candida tropicalis (Candida tropicalis) is 500 µM; in the assay with Pichia kudriavzevii (Pichia kudriavzevii), 500 µM; in the assay on Candida albicans (Candida albicans), 250 µM.
